SENP1 FRET inh: blocks the human SENP1 SUMO protease catalytic domain; Q9P0U3; recombinant SENP1 catalytic domain, CyPet-SUMO1-YPet FRET cleavage; inhibition, % at 10 µM; 360,000 compounds, 0.21% hits;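 active means inhibition at least 30% at 10 µM, raw YFP signal under a set limit, fluorescence ratio 0.5 to 1.5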
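Assay system – human recombinant His6-tagged SENP1 catalytic domain enzyme · Input – SENP1 enzyme, 20 pM final · Buffer or medium – Tris pH 8 buffer plus EDTA, NaCl, BME, BSA, NP40, catalase · Schedule – 50 min reaction at room temperature · Technique – FRET read of cyan and yellow fluorescence · Control set – no-enzyme wells low, DMSO-plus-enzyme wells high control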
HNF4A DNA FP: change in binding of human HNF4 alpha to DNA. P41235. HNF4a-FITC DNA binding, fluorescence polarization, 1 h. activity change, % at 10 µM. 360,000 compounds, 0.3% hits. AID 1224865; in the data active means activity change above about 30%, passing the limit was not always enough
CSN deneddyl inh: inhibitors of human CSN-mediated cullin deneddylation. Q92905. Purified CSN, SCF-Nedd8-OG deneddylation, fluorescence polarization. inhibition, % at 12.5 µM. 360,000 compounds, 0.38% hits. AID 651999;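 active means pattern-corrected inhibition above about 35%, with an unprinted fluorescence ratio check between 0.5 and 1.5, limit read from the data, passing the limit was not always enough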
Target sequence (Q92905 whole entry, looked up, one chain of several): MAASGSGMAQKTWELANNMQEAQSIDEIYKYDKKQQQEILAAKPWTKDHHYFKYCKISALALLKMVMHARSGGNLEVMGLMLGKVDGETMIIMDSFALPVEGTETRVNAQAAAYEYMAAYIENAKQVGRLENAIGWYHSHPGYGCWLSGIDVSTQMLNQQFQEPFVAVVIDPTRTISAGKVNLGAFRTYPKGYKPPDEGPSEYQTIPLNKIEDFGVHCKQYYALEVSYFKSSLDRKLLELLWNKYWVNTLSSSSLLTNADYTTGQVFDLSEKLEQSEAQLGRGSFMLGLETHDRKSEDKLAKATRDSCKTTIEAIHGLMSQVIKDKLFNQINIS
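Assay system: purified human Csn5 enzyme expressed in HEK293T cells; measure: % inhibition; also added: SCFSkp2-Nedd8OG substrate at 10 nM final; technique: fluorescence polarization; times: reaction 90 min, room temperature; medium: Tris buffer pH 7.5, NaCl, DTT, Tween-20, trehalose, ovalbumin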
TPT1 inh: blocks Candida albicans tRNA 2'-phosphotransferase. recombinant caTPT1, FP RNA substrate dephosphorylation. inhibition, % at 5 µM. 300,000 compounds, 0.81% hits. AID 1962;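 active means inhibition above the mean of all tested compounds plus 3 SD, set per screening campaign, cut at about 24% in these data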
Rpn11 inh: blocks the human proteasome subunit Rpn11. O00487. human 26S proteasome, Ub4-pepOG fluorescence polarization; 20S core pre-blocked with epoxomicin. inhibition, % at 20 µM. 360,000 compounds, 0.59% hits. AID 588493;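 active means inhibition at 20 µM, scaled to each plate's controls, above about 33%, limit read from the data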
CSN5 deneddyl: validation of inhibitors of human CSN-mediated cullin deneddylation. shares compounds with CSN deneddyl inh. Csn5 deneddylation of SCF-Nedd8OG, fluorescence polarization, 90 min. inhibition, % at 16.6 µM. 540 compounds, 62% hits. AID 720654; in the data active means inhibition above about 50%
MMP2 cntr CSN: MMP-2 (human) inhibition, counter-screen for CSN hits. recombinant MMP-2, FRET substrate fluorescence, 60 min. shares compounds with CSN deneddyl inh. 540 compounds, 33% hits. inhibition, % at 16.6 µM;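 active means corrected plate-normalized z-score of 5 or more, or -5 or less, or inhibition of 15% or more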
Thrombin cntr: counter-screen for CSN deneddylation inhibitors: bovine thrombin inhibition | bovine thrombin cleavage of Ub4-pepOG, fluorescence polarization | 540 compounds, 49% hits | inhibition, % at 16.6 µM | shares compounds with CSN deneddyl inh | AID 720656;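 active means inhibition at or above a set limit, with a fluorescence interference ratio between 0.5 and a set maximum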
HNF4A confirm: change in binding of human HNF4 alpha to DNA, retest | 210 compounds, 99% hits | activity change, % at 12.5 µM | shares compounds with HNF4A DNA FP | HNF4A-FITC DNA binding, fluorescence polarization, 1 h; call rule not given here
Numbers stand for hits; – = inactive; · = no result given. Sampled rows, rich in hits. Any-hit rate of the full collection: about 1.6%.

SMILES	SENP1 FRET inh	HNF4A DNA FP	CSN deneddyl inh	TPT1 inh	Rpn11 inh	CSN5 deneddyl	MMP2 cntr CSN	Thrombin cntr	others
Clc1cccc(Cc2c(-c3cccc(Cl)c3)nc3ccc(Br)cn23)c1	–	–	–	·	–	·	·	·
Cn1c(SCC(=O)Nc2ccc(Cl)cc2)nnc1C1CC1	–	–	–	–	–	·	·	·
O=S(=O)(c1ccc(S(=O)(=O)N2CCC(O)CC2)cc1)N1CCCC1	–	–	–	–	–	·	·	·
COc1ccc(N2C(=O)CCC(C(=O)NCc3ccccn3)C2c2ccc(OC)c(OC)c2)cc1 (centres undefined)	–	–	–	–	–	·	·	·
Cc1cc(C)c(NC(=O)CSCc2nc3sc(C)c(C)c3c(=O)[nH]2)c(Cl)c1	–	43.5	–	·	·	·	·	·	HNF4A confirm=73.5
O=C(/C=C/c1ccco1)Nc1scc(-c2ccccc2)c1C(=O)O	–	–	38	–	–	–	–	–
O=[N+]([O-])c1ccc(C2=NN(c3ccccc3)C(c3ccco3)C2)cc1 (centres undefined)	–	–	63	·	·	176	–	–
NC(=O)CC(NC(=O)Cc1cccc2ccccc12)c1ccc(NC2CCCC2)c([N+](=O)[O-])c1 (centres undefined)	–	–	–	·	–	·	·	·
COc1ccc([C@H]2C[C@@H](O)[C@H](n3cc(-c4ccc(F)cc4)nn3)CN2C(=O)C2CCCCC2)cc1	–	–	–	·	–	·	·	·
CC(=O)OC[C@]12CC[C@H]3[C@@](C)(CC[C@H]4C(C)(C)CCC[C@]34C)[C@@H]1CC(C1=CC(=O)OC1O)O2 (some centres undefined)	–	–	35	·	58	–	–	–
O=C(Nc1ccc2oc(-c3ccccc3F)nc2c1)c1ccc([N+](=O)[O-])o1	–	–	40	·	·	103	16	–
CCN1C(=O)/C(=C/N2CCc3ccccc32)SC1=S	–	–	37	–	·	104	–	–
O=C(O)c1ccc(-n2cccc2/C=N\NC(=O)c2cc3cc(Br)ccc3o2)cc1	–	–	43	–	–	–	21	22
Nc1cccc2c1C(=O)N(C(=O)/C=C/c1ccc(F)cc1)C2=O	–	–	37	–	–	69	–	–
CN1C(=S)N(c2cccnc2)C(=O)/C1=C\c1ccc(N(C)C)cc1	61	76	47	·	·	68	–	22
Cc1cc(/C=c2\sc3nc4ccccc4n3c2=O)c(C)n1-c1ccc(C(=O)O)cc1	–	–	35	·	–	–	–	27
C#CCNC(=O)c1cc(-c2ccccc2)sc1N	–	67.1	–	·	·	·	·	·	HNF4A confirm=79.8
Cc1cccc(N=Nc2cnc(N)s2)c1	–	–	–	–	–	·	·	·
O=C(O)c1cccc(N2C(=O)/C(=C/c3ccc(SCc4ccc(Cl)cc4)o3)SC2=S)c1	–	–	46	·	·	·	–	49
NCc1cc2c3c(c1)CCCN3CCC2	–	–	63	–	–	88	–	–
CC1(C)C2(C#N)C(=O)NC(=O)C12C#N (centres undefined)	–	–	–	·	–	·	·	·
COc1ccc(NC(=O)CC(C)=O)c(OC)c1	–	–	–	·	–	·	·	·
CC(C)Cn1c(N)c(C(=O)NCC2CCCO2)c2nc3ccccc3nc21 (centres undefined)	–	–	43	–	–	103	–	–
Nn1cnc2scc(-c3ccc(Cl)cc3)c2c1=O	–	–	–	–	–	·	·	·
COc1ccc(S(=O)(=O)N2CCN(C(=O)C3CC3)CC2)cc1Br	–	–	–	·	–	·	·	·
Cc1ccccc1-n1c(=O)n(Cc2ccco2)c(=O)c2[nH]cnc21	–	–	–	–	–	·	·	·

Source: PubChem
